pIC50: −log10 of the molar value.
How the values were obtained:
MDA-MB-231 [1] = experiment: Inhibition of cell proliferation of human MDA-MB-231 after 72 hrs by crystal violet adhesion based colorimetric assay; assay type: functional; details: MDA-MB-231, 72 h
Outline: (§1)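 Crystal violet adhesion: HUVEC 3 × 10^3, MDA-MB-231 5 × 10^3 cells/well, treated 72 h at varied concentrations (up to 10 µM); fixed 4% paraformaldehyde 15 min, PBS pH 7.4 wash, 0.04% crystal violet 30 min, solubilized 2% Triton X-100, OD 595 nm. Mean of three independent experiments in triplicate; IC50 from sigmoid dose–response curve.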

MDA-MB-231 [2] = experiment: Cytotoxicity against human MDA-MB-231 after 48 hrs by WST1 assay; assay type: functional, cell-based; details: MDA-MB-231, 48 h
Outline: (§2)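 WST-1 viability: HUVEC seeded 3 × 10^3, MDA-MB-231 5 × 10^3 cells/well; compounds added one day after seeding at varied concentrations (up to 10 µM); after 48 h medium removed, WST-1 added, 1–2 h at 37 °C, OD 490 nm. Mean of three independent experiments, triplicate per concentration; IC50 from sigmoid dose–response fit.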

HUVEC [3] = experiment: Inhibition of cell proliferation of HUVEC after 72 hrs by crystal violet adhesion based colorimetric assay; assay type: functional; details: Homo sapiens; outline: as §1
HUVEC [4] = experiment: Cytotoxicity against HUVEC after 48 hrs by WST1 assay; assay type: functional, cell-based; details: Homo sapiens; outline: as §2
[5] = molecular target: Neuropilin-1 (Homo sapiens) (UniProt O14786); experiment: Inhibition of biotinylated VEGFA165 binding to NRP1 (unknown origin) at 10 uM by chemiluminescent assay
Outline: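 NRP-1 coated overnight at 0.2 µg/mL in PBS, 4 °C; washed PBS/0.5% Tween 20, blocked 0.5% BSA 2 h 37 °C. Compound preincubated 1 h at 37 °C, then biotinylated VEGF-A165 with 4 µg/mL heparin 2 h at 37 °C; chemiluminescent read-out; percent displacement of bound tracer at 10 µM.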

Chain of Neuropilin-1 (Homo sapiens) (O14786 whole entry): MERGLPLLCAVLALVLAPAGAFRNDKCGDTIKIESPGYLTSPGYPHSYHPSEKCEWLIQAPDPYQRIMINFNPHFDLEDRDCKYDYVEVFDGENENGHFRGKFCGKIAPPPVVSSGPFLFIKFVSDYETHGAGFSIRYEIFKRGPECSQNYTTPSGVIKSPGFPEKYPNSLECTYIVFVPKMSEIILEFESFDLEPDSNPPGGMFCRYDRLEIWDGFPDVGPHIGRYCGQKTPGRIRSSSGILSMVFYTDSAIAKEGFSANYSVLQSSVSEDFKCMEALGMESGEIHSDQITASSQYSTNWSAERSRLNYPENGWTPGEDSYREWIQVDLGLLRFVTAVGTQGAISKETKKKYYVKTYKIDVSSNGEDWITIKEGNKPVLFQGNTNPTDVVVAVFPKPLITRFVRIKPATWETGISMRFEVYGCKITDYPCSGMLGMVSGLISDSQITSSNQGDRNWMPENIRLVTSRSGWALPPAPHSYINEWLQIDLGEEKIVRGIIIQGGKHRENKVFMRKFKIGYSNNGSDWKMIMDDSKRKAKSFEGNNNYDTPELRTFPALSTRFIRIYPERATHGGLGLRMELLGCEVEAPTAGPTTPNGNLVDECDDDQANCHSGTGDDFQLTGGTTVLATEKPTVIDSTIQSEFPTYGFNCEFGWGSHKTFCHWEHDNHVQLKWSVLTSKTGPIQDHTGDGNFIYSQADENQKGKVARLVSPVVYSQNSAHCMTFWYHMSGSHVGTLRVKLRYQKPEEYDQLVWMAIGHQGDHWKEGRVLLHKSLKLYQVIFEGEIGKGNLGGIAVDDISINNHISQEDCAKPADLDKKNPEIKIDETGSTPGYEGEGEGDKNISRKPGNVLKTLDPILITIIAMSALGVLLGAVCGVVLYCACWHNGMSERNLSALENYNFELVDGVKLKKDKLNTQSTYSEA

pIC50 (MDA-MB-231 [1]) | inhibition [5] [%] | Structure (SMILES) | pIC50 (MDA-MB-231 [2]) | pIC50 (HUVEC [3]) | pIC50 (HUVEC [4])
– | 0 | N#Cc1ccc2[nH]c(-c3cccc(NC(=S)NC(=O)c4ccc5c(c4)OCCO5)c3)nc2c1 | < 5.00 | – | 6.00
– | 37 | N#Cc1ccc2[nH]c(-c3cccc(NC(=S)NC(=O)c4ccc5c(c4)OCO5)c3)nc2c1 | – | 5.22 | –
6.30 | 38 | O=C(NC(=S)Nc1cccc(-c2nc3ccccc3[nH]2)c1)c1ccc2c(c1)OCCO2 | 6.40 | > 7.00 | 7.30
6.30 | 34 | Cc1ccc(-c2nc3ccccc3[nH]2)cc1NC(=S)NC(=O)c1ccc2c(c1)OCCO2 | 6.28 | 6.82 | 6.62
< 5.00 | – | S=C(NCc1ccc2c(c1)OCO2)Nc1cccc(-c2nc3ccccc3[nH]2)c1 | < 5.00 | < 5.00 | < 5.00
5.22 | – | Cc1ccc(-c2nc3ccccc3[nH]2)cc1NC(=S)NC(=O)c1ccc2c(c1)OCO2 | 5.22 | 6.12 | 5.82
< 5.00 | – | O=C(NC(=S)Nc1cccc(-c2nc3ccccc3s2)c1)c1ccc2c(c1)OCCO2 | < 5.00 | 5.59 | 5.59
5.10 | 14 | O=C(NC(=S)Nc1cccc(-c2nc3ccccc3s2)c1)c1ccc2c(c1)OCO2 | 5.00 | 6.05 | 6.00
5.22 | 46 | O=C(NC(=S)Nc1cccc(-c2nc3ccccc3[nH]2)c1)c1ccc2c(c1)OCO2 | 5.22 | 6.52 | 6.52

Continued, compound first:

Structure (SMILES) | pIC50 (MDA-MB-231 [1]) | inhibition [5] [%] | pIC50 (MDA-MB-231 [2]) | pIC50 (HUVEC [3]) | pIC50 (HUVEC [4])
O=C(NC(=S)Nc1cccc(-c2nc3ccccc3[nH]2)c1)c1ccccc1 | < 5.00 | – | < 5.00 | < 5.00 | < 5.00
CCOc1ccc(C(=O)NC(=S)Nc2cc(-c3nc4ccccc4[nH]3)ccc2C)cc1OCC | – | 32 | – | 5.22 | –
COc1ccc(C(=O)NC(=S)Nc2cccc(-c3nc4ccccc4[nH]3)c2)cc1OC | 5.00 | – | < 5.00 | 5.30 | 5.22
Cc1ccc(-c2nc3ccccc3s2)cc1NC(=S)NC(=O)c1ccc2c(c1)OCO2 | < 5.00 | – | < 5.00 | 5.30 | 5.30
Cc1ccc(-c2nc3ccccc3[nH]2)cc1NC(=S)NCc1ccc2c(c1)OCO2 | < 5.00 | – | < 5.00 | < 5.00 | < 5.00
COc1ccc(C(=O)NC(=O)Nc2cccc(-c3nc4ccccc4[nH]3)c2)cc1OC | – | – | – | 5.10 | 5.10
Cc1ccc(-c2nc3cc(F)ccc3[nH]2)cc1NC(=S)NC(=O)c1ccc2c(c1)OCO2 | – | – | – | < 5.00 | < 5.00
Cc1ccc(-c2nc3ccccc3[nH]2)cc1NC(=S)NC(=O)c1ccccc1 | < 5.00 | – | < 5.00 | < 5.00 | < 5.00
CCOc1ccc(C(=O)NC(=S)Nc2cccc(-c3nc4ccccc4[nH]3)c2)cc1OCC | – | 14 | – | 5.10 | 5.10

From ChEMBL document CHEMBL3351892, “Synthesis and structure-activity relationship of non-peptidic antagonists of neuropilin-1 receptor” (Bioorg Med Chem Lett, 2014)
